Data reported in ChEMBL document CHEMBL3627646, “Synthesis and biological activity of amino acid derivatives of avarone and its model compound” (Bioorg Med Chem, 2015).
≈ marks a conversion by molar mass, not a printed value. Calls of active or inactive are those of the source. No cut-off for these calls is given here.

Tests used:
[1] = tested on: Escherichia coli; assay: Antibacterial activity against Escherichia coli ATCC 25922 after 24 hrs by microbroth double dilution method; format: functional; conditions: ATCC 25922, 24 h
Summary of the method: (§1)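 Microbroth double dilution in Mueller Hinton broth; compound stock 10 mg/mL in DMSO serially halved across rows. Wells inoculated with 10 μL culture at 10^6 cells/mL, incubated 37 °C for 24 h. Amikacin row as positive control, DMSO row as negative control. MIC taken as lowest concentration inhibiting bacterial growth.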

[2] = tested on: Kocuria rhizophila; assay: Antibacterial activity against Kocuria rhizophila ATCC 9341 after 24 hrs by microbroth double dilution method; format: functional; conditions: ATCC 9341, 24 h; summary of the method: as §1
[3] = tested on: Pseudomonas aeruginosa; assay: Antibacterial activity against Pseudomonas aeruginosa ATCC 9027 after 24 hrs by microbroth double dilution method; format: functional; conditions: ATCC 9027, 24 h; summary of the method: as §1
[4] = tested on: Micrococcus flavus; assay: Antibacterial activity against Micrococcus flavus ATCC 10240 after 24 hrs by microbroth double dilution method; format: functional; conditions: ATCC 10240, 24 h; summary of the method: as §1
[5] = tested on: MDA-MB-453; assay: Cytotoxicity against human MDA-MB-453 cells assessed as cell survival after 72 hrs by MTT assay; format: functional, cell-based; conditions: MDA-MB-453, 72 h
Summary of the method: (§2)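 Cells seeded (HeLa 2000, MDA-MB-453 3000, others 5000 per well), treated 24 h later (K562 after 2 h). Five double-diluted final concentrations, 200–12.5 μM, from 10 mM DMSO stocks, in RPMI-1640 with 10% FBS, pH 7.2, 72 h. MTT 4 h at 37 °C, SDS added, A570 read next day. Survival relative to medium control; IC50 from survival curves; triplicate; cisplatin positive control.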

[6] = tested on: HeLa; assay: Cytotoxicity against human HeLa cells assessed as cell survival after 72 hrs by MTT assay; format: functional, cell-based; summary of the method: as §2
[7] = tested on: MRC5; assay: Cytotoxicity against human MRC5 cells assessed as cell survival after 72 hrs by MTT assay; format: cell-based; conditions: MRC5, 72 h; summary of the method: as §2
[8] = tested on: Aspergillus brasiliensis; assay: Antifungal activity against Aspergillus brasiliensis ATCC 16404 after 24 hrs by microbroth double dilution method; format: functional
[9] = tested on: Micrococcus luteus; assay: Antibacterial activity against Micrococcus luteus ATCC 4698 after 24 hrs by microbroth double dilution method; format: functional; conditions: ATCC 4698, 24 h; summary of the method: as §1
[10] = tested on: A549; assay: Cytotoxicity against human A549 cells assessed as cell survival after 72 hrs by MTT assay; format: functional, cell-based; conditions: A549, 72 h; summary of the method: as §2
[11] = tested on: Candida albicans; assay: Antifungal activity against Candida albicans ATCC 10231 after 24 hrs by microbroth double dilution method; format: functional
[12] = tested on: K562; assay: Cytotoxicity against human K562 cells assessed as cell survival after 72 hrs by MTT assay; format: functional, cell-based; conditions: K562, 72 h; summary of the method: as §2
[13] = tested on: Proteus hauseri; assay: Antibacterial activity against Proteus hauseri ATCC 13315 after 24 hrs by microbroth double dilution method; format: functional; conditions: ATCC 13315, 24 h; summary of the method: as §1
[14] = tested on: Salmonella enterica; assay: Antibacterial activity against Salmonella enterica ATCC 13076 after 24 hrs by microbroth double dilution method; format: functional; conditions: ATCC 13076, 24 h; summary of the method: as §1
[15] = tested on: Bacillus subtilis; assay: Antibacterial activity against Bacillus subtilis ATCC 6633 after 24 hrs by microbroth double dilution method; format: functional; conditions: ATCC 6633, 24 h; summary of the method: as §1
[16] = tested on: Staphylococcus aureus; assay: Antibacterial activity against Staphylococcus aureus ATCC 6538 after 24 hrs by microbroth double dilution method; format: functional; conditions: ATCC 6538, 24 h; summary of the method: as §1
[17] = tested on: Saccharomyces cerevisiae; assay: Antifungal activity against Saccharomyces cerevisiae ATCC 9763 after 24 hrs by microbroth double dilution method; format: functional
[18] = Cytotoxicity against human Fem-X cells assessed as cell survival after 72 hrs by MTT assay; format: functional, cell-based; summary of the method: as §2
[19] = tested on: Clostridium sporogenes; assay: Antibacterial activity against Clostridium sporogenes ATCC 19404 after 24 hrs by microbroth double dilution method; format: functional; conditions: ATCC 19404, 24 h; summary of the method: as §1
[20] = tested on: Artemia salina; assay: Cytotoxicity in Brine shrimp assessed as nauplii mortality after 24 hrs; format: organism-based; conditions: in vivo
Summary of the method: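 Artemia salina eggs hatched in aerated tap water with dried yeast at 18–20 °C under illumination for 48 h, and freshly hatched nauplii were used. Compounds in DMSO (0.01–1 mg) were added to 950 µL artificial seawater containing 10–20 nauplii, with 5% final DMSO. After 24 h under illumination at room temperature, dead and surviving nauplii were counted and statistically analysed.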

| SMILES | MIC [1] [µM] | MIC [2] [µM] | MIC [3] [µM] | MIC [4] [µM] | IC50 [5] [µM] | IC50 [6] [µM] | IC50 [7] [µM] | MIC ([8]; ATCC 16404, 24 h) [µM] | MIC [9] [µM] | IC50 [10] [µM] | MIC ([11]; ATCC 10231, 24 h) [µM] | IC50 [12] [µM] | MIC [13] [µM] | MIC [14] [µM] | MIC [15] [µM] | MIC [16] [µM] | MIC ([17]; ATCC 9763, 24 h) [µM] | IC50 [18] [µM] | MIC [19] [µM] | LC50 [20] [ppm] | other results |
| --- | --- | --- | --- | --- | --- | --- | --- | --- | --- | --- | --- | --- | --- | --- | --- | --- | --- | --- | --- | --- | --- |
| CC1=CCC[C@H]2[C@](C)(CC3=CC(=O)C=C(N[C@@H](Cc4c[nH]c5ccccc45)C(=O)O)C3=O)[C@@H](C)CC[C@]12C | 19.1 (≈ 9.81 µg/mL) | 305 (≈ 157 µg/mL) | 37.9 (≈ 19.5 µg/mL) | 37.9 (≈ 19.5 µg/mL) | 22.9 | 16.2 | 157 | 1220 (≈ 626 µg/mL) | 19.1 (≈ 9.81 µg/mL) | 39.6 | 305 (≈ 157 µg/mL) | 16.1 | 37.9 (≈ 19.5 µg/mL) | 19.1 (≈ 9.81 µg/mL) | 37.9 (≈ 19.5 µg/mL) | 19.1 (≈ 9.81 µg/mL) | < 2.39 | 14.8 | 37.9 (≈ 19.5 µg/mL) | – | – |
| CC1=CCC[C@H]2[C@](C)(CC3=CC(=O)C=C(N[C@@H](Cc4ccccc4)C(=O)O)C3=O)[C@@H](C)CC[C@]12C | 10.3 (≈ 4.91 µg/mL) | 331 (≈ 157 µg/mL) | 20.6 (≈ 9.81 µg/mL) | 82.1 (≈ 39.1 µg/mL) | 16.6 | 14.6 | > 200 | 1320 (≈ 626 µg/mL) | 10.3 (≈ 4.91 µg/mL) | 40.1 | 164 (≈ 78.1 µg/mL) | 20.5 | 82.1 (≈ 39.1 µg/mL) | 20.6 (≈ 9.81 µg/mL) | 20.6 (≈ 9.81 µg/mL) | 10.3 (≈ 4.91 µg/mL) | 10.3 (≈ 4.91 µg/mL) | 17.3 | 82.1 (≈ 39.1 µg/mL) | 96.7 | – |
| CC1=CCC[C@H]2[C@](C)(CC3=CC(=O)C=CC3=O)[C@@H](C)CC[C@]12C [AVARONE] | 441 (≈ 138 µg/mL) | 20 (≈ 6.26 µg/mL) | 13.8 (≈ 4.31 µg/mL) | 20 (≈ 6.26 µg/mL) | 16.7 | 18.1 | > 200 | – | 2000 (≈ 625 µg/mL) | 30 | – | 17.1 | 27.6 (≈ 8.61 µg/mL) | 55.1 (≈ 17.2 µg/mL) | 80.1 (≈ 25 µg/mL) | 40.1 (≈ 12.5 µg/mL) | – | 40.3 | 20 (≈ 6.26 µg/mL) | 170 | MIC [8]: inactive; MIC [11]: inactive; MIC [17]: inactive |
| CSCC[C@H](NC1=CC(=O)C=C(C(C)(C)C)C1=O)C(=O)O | 1010 (≈ 313 µg/mL) | 2010 (≈ 626 µg/mL) | 2010 (≈ 626 µg/mL) | 2010 (≈ 626 µg/mL) | 151 | 77.4 | > 200 | 2010 (≈ 626 µg/mL) | 505 (≈ 157 µg/mL) | > 200 | 505 (≈ 157 µg/mL) | 88.5 | 2010 (≈ 626 µg/mL) | 2010 (≈ 626 µg/mL) | 2010 (≈ 626 µg/mL) | 1010 (≈ 313 µg/mL) | 505 (≈ 157 µg/mL) | 34.8 | 2010 (≈ 626 µg/mL) | 360.2 | – |
| CC(C)C[C@H](NC1=CC(=O)C=C(C(C)(C)C)C1=O)C(=O)O | 266 (≈ 78 µg/mL) | 2130 (≈ 625 µg/mL) | 4260 (≈ 1250 µg/mL) | 2130 (≈ 625 µg/mL) | 84.9 | 57.2 | > 200 | 1070 (≈ 313 µg/mL) | 266 (≈ 78 µg/mL) | 97.9 | 536 (≈ 157 µg/mL) | 76.5 | 2130 (≈ 625 µg/mL) | 2130 (≈ 625 µg/mL) | 2130 (≈ 625 µg/mL) | 266 (≈ 78 µg/mL) | 133 (≈ 39 µg/mL) | 39.4 | 2130 (≈ 625 µg/mL) | 104.8 | – |
| C[C@H](NC1=CC(=O)C=C(C(C)(C)C)C1=O)C(=O)O | 1250 (≈ 313 µg/mL) | 4980 (≈ 1250 µg/mL) | 2490 (≈ 626 µg/mL) | 2490 (≈ 626 µg/mL) | 112 | 89.1 | > 200 | 1240 (≈ 312 µg/mL) | 1250 (≈ 313 µg/mL) | > 200 | 626 (≈ 157 µg/mL) | 77.6 | 4980 (≈ 1250 µg/mL) | 2490 (≈ 626 µg/mL) | 2490 (≈ 626 µg/mL) | 1250 (≈ 313 µg/mL) | 626 (≈ 157 µg/mL) | 20.1 | 2490 (≈ 626 µg/mL) | 393.8 | – |
| CC1=CCC[C@H]2[C@](C)(CC3=CC(=O)C(N4CCC[C@H]4C(=O)O)=CC3=O)[C@@H](C)CC[C@]12C | 91.5 (≈ 39 µg/mL) | 735 (≈ 313 µg/mL) | 183 (≈ 77.9 µg/mL) | 183 (≈ 77.9 µg/mL) | 60.6 | 36.2 | 96 | 735 (≈ 313 µg/mL) | 91.5 (≈ 39 µg/mL) | 49.2 | 23 (≈ 9.79 µg/mL) | 35.4 | 183 (≈ 77.9 µg/mL) | 183 (≈ 77.9 µg/mL) | 183 (≈ 77.9 µg/mL) | 91.5 (≈ 39 µg/mL) | 45.8 (≈ 19.5 µg/mL) | 39.6 | 369 (≈ 157 µg/mL) | 706.6 | – |
